# Screening data (PubChem)
# A1 inh = inhibitors of the anti-apoptotic protein A1, read as caspase activation | MEF A1-2A-BIM cells, Caspase-Glo 3/7 luminescence, 3 h; percent of clofoctol response, vehicle zero | caspase activation, % (concentration not given with the values) | 0.066% of 330,000 active;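 active = over half of replicate activation scores above 10%, or exactly half above 10 with the replicate mean above 10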
# CHOP inhibitor = inhibitors of CHOP induction in ER stress response; 3.8% of 220,000 active; inhibition, % at 10 µM; CHO-K1 CHOP-promoter luciferase, tunicamycin-induced, 15-18 h;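 active = compounds that reduced the stress-induced luciferase reporter signal by more than about 70% of percent inhibition, limit read from the data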;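 note: 0% = tunicamycin plus vehicle and 100% = wells without tunicamycin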
# CHOP UPR activ = activators of apoptotic arm of unfolded protein response (CHOP) | CHO-CHOP luciferase reporter, UPR activation, luminescence; percent of tunicamycin response over DMSO baseline | 0.34% of 330,000 active | AID 449763 | activation, % at 10 µM;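 active = at 10 µM dose, activation of 40% or more, normalized to positive control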;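 note: 100% = tunicamycin at 10 µg/mL and 0% = DMSO alone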
#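 System: CHO-CHOP luciferase reporter cell line | Buffer or medium: F12 medium containing 10% fetal bovine serum | Doses: One dose, 10 µM in 0.5% DMSO | Times: 6 h compound exposure at 37 °C after overnight seeding | Signal: Luciferase luminescence | Read-out: % activation vs tunicamycin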
# XBP1 UPR activ = activators of adaptive arm of unfolded protein response (XBP1). CHO-XBP1 luciferase reporter, IRE1-XBP1 UPR activation, luminescence; percent of tunicamycin response, DMSO as zero. activation, % at 20 µM. 0.33% of 330,000 active. AID 463104;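 active = versus positive control, 20 µM dose yields 30% or more activation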;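 note: 100% = tunicamycin at 10 µg/mL and 0% = DMSO only wells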
#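 assay system = CHO-XBP1 luciferase reporter cells | amount = 1000 cells/well | buffer or medium = F12 plus 10% FBS | compound dosing = single point, 20 µM final compound, 1% DMSO | incubation = 16-18 h cell attachment at 37 °C, then 6 h compound exposure | detection = Steady-Glo luminescence read | controls = tunicamycin 10 µg/mL and vehicle-only wells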
# Starred values were filed as active, the others as inactive; x = no result shown. This excerpt belongs to a sample that is enriched for hits.
SMILES,A1 inh,CHOP inhibitor,CHOP UPR activ,XBP1 UPR activ
Cn1c(=O)n(C)c2cc([N+](=O)[O-])c(N3CCN(S(=O)(=O)c4ccc(C(C)(C)C)cc4)CC3)cc21,-0.7,75.0*,13.7,4.5
N#C/C(C(N)=O)=c1/ccc2c(c1)N1C3=C(CCCC3)CC3CCCCC31N=2 (stereo not drawn),-1.0,82.4*,0.6,3.7
O=C(O)c1ccc(NC2=C/C(=N/S(=O)(=O)c3ccccc3)c3ccccc3C2=O)cc1,x,103.0*,5.7,-2.5
O=C(NC1CCCCCC1)c1c2c(nc3ccccc13)CCN(Cc1ccccc1)C2,-0.6,27.1,-1.2,0.1
O=C(Nc1ncc(Cc2ccc(SC(F)F)cc2)s1)c1ccc(OC(F)F)cc1,0.0,71.7*,3.0,13.8
COc1ccccc1NC(=O)CCC(=O)OCC(=O)c1ccc(C)c([N+](=O)[O-])c1,0.6,x,1.1,-4.2
Cc1cc(N/N=C/c2ccccc2O)nc(-c2ccccc2O)n1,-0.7,74.6*,3.7,4.2
CC(=O)Oc1c(C)cc(Cl)cc1C(=O)Nc1ccc([N+](=O)[O-])cc1Cl,-7.6,92.4*,33.7,14.0
COc1ccc(/C=C2/C(=O)ON=C2C)cc1Br,0.0,x,0.9,-3.0
COCCN1CCN(c2cc(-c3ccccc3)nc3cc(-c4cccc(F)c4)nn23)CC1,0.3,80.3*,5.5,-0.3
COc1ccc(NC(=O)c2nc[nH]c2C(=O)N[C@@H](CC(C)C)C(=O)OC(C)(C)C)cc1,0.1,76.1*,-0.5,5.8
Cc1ccc(-c2nnn(CC(=O)N(Cc3cccs3)C(C(=O)NC(C)(C)C)c3ccc(C)o3)n2)o1 (stereo not drawn),0.1,76.2*,2.0,-1.8
Cc1cc(C)c(NC(=O)CSCc2c(C)noc2C)c(Cl)c1,x,x,-1.2,-2.8
Cc1cc(OCc2nc(-c3cccnc3)no2)c(C)cc1Br,-0.1,86.2*,2.7,5.3
Cc1cc(NC(=O)CC2CCCC2)n(-c2nc3ccccc3[nH]2)n1,-1.5,85.0*,0.4,13.2
CCCCn1c(SCC(=O)NNC(=O)c2ccccc2)n[nH]c1=O,0.1,x,-0.1,0.4
Cc1cc(C)n(C(C)CNS(=O)(=O)c2ccc(C)c(C)c2)n1 (stereo not drawn),0.4,x,-0.5,-0.2
COc1ccc(C(=O)NCc2nnc(SCC(=O)c3ccccc3)n2C)cc1OC,0.8,x,1.6,1.0
O=C(COC(=O)Cc1ccc(S(=O)(=O)N2CCOCC2)s1)Nc1ccccc1,0.8,x,0.7,-2.0
Cc1cccc(N2CCN(C(=O)C3CCN(S(=O)(=O)c4cccc5nsnc45)CC3)CC2C)c1 (stereo not drawn),-0.3,83.4*,6.3,0.6
COc1ccc(NC(=O)NNC(=O)COc2ccc([N+](=O)[O-])c(C)c2)cc1OC,0.9,x,1.7,-0.6
CCN(Cc1ccccc1)C(=O)CCc1nc(-c2ccc(C)cc2)no1,0.2,70.5*,0.7,-0.8
Cc1ccc(N2CCN(CC(O)COc3cccc(C)c3)CC2)cc1 (stereo not drawn),0.0,5.7,-1.7,-1.7
COc1ccc(N(C(=O)Cn2nnc(-c3ccc(Cl)cc3)n2)C(C(=O)NCC2CCCO2)c2ccc(C)cc2)cc1 (stereo not drawn),0.5,56.2,5.4,3.4
CCn1ncc(Br)c1C(=O)NC1CCCCCCC1,0.3,x,-2.2,-5.1
SMILES,A1 inh,CHOP inhibitor,CHOP UPR activ,XBP1 UPR activ
Cc1ccccc1C(=O)O[C@H]1[C@H](Cc2ccccc2)NS(=O)(=O)[C@H]2CC3C=C[C@]12O3,2.1,x,-0.1,1.3
CSc1nc(Oc2ccccc2)c2sccc2n1,0.5,51.3,-3.8,-1.1
CC(C)CCNC(=O)c1ccc(CSCc2cccc(F)c2)o1,0.7,90.3*,-1.3,-2.5
COC(=O)c1ccc(CNC(=O)COC(=O)C2CCC(C(C)(C)C)CC2)cc1 (stereo not drawn),-0.2,93.2*,1.7,-0.4
CC(/C=N/NC(=O)NC1CCCCC1)=C\c1ccccc1,-0.1,85.8*,1.2,2.7
Cc1cc(NC(=O)c2noc3c2CCc2ccccc2-3)no1,-1.5,19.2,5.6,1.9
O=C(O)CCN=CC1=C(O)CC(c2ccccc2)CC1=O (stereo not drawn),1.4,x,-0.8,1.0
O=C1CN(C(=O)c2ccc3nc(Cc4cccc(Cl)c4)oc3c2)CCN1,0.9,x,0.3,-4.2
Cc1ccc2c(c1)c1c(n2CC(O)Cn2c(C)nc3ccccc32)C(=O)CCC1 (stereo not drawn),-0.5,30.0,2.1,0.1
COc1cc2ccccc2cc1-c1nnc(COc2ccccc2)o1,-0.4,82.0*,-0.1,0.4
COc1cccc(NC(=O)Nc2nnc(N3C(C)CCCC3C)s2)c1 (stereo not drawn),0.1,20.2,0.7,-2.3
O=C1c2ccccc2C(=O)C1c1ccc2ccccc2n1,-5.9,92.1*,-7.8,-3.8
